Laboratory results as given in ChEMBL document CHEMBL4118248, “Small Molecule Proprotein Convertase Subtilisin/Kexin Type 9 (PCSK9) Inhibitors: Hit to Lead Optimization of Systemic Agents” (J Med Chem, 2018).

Columns and labels:
[1] = system: Rattus norvegicus; assay: Toxicity in Crl:CD(SD) rat assessed as decrease in helper T cells at 50 mg/kg/day, po daily via gavage for 14 days measured on day 15 post last dose relative to control; type: organism-based; parameters: scale not given: the % may be the effect or the level left; settings: in vivo, 336 h
[2] = system: Rattus norvegicus; assay: Toxicity in Crl:CD(SD) rat assessed as decrease in lymphocytes at 50 mg/kg/day, po daily via gavage for 14 days measured on day 15 post last dose relative to control; type: organism-based; parameters: scale not given: the % may be the effect or the level left; settings: in vivo, 336 h
[3] = target: Cytochrome P450 2D6 (Homo sapiens, UniProt P10635); assay: Inhibition of CYP2D6 (unknown origin); type: ADME
Chain of Cytochrome P450 2D6 (P10635 whole entry): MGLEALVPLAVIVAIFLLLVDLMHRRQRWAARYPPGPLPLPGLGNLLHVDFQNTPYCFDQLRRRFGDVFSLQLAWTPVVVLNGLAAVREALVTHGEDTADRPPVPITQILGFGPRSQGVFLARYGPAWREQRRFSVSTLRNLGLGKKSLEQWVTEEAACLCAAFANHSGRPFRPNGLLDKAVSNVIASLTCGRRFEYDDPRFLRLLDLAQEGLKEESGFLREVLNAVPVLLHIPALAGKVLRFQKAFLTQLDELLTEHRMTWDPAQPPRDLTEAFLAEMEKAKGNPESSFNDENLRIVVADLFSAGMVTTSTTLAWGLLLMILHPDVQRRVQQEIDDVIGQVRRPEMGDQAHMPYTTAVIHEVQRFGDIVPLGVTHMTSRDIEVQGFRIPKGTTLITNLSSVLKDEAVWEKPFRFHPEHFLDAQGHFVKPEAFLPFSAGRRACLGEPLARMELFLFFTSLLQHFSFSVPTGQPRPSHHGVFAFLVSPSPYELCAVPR
Outline: (§1)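 Inhibition of CYP1A2, 2D6, 2C9 and 3A4 reported as IC50, or as percent inhibition at 3 µM.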

[4] = system: IEC-6; assay: Cytotoxicity against rat IEC-6 cells assessed as reduction in cell viability after 3 days by CellTiter-Glo assay; type: cell-based; settings: IEC-6, 72 h
Outline: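 Rat intestinal epithelial IEC-6 cells; viability read by CellTiter-Glo ATP luminescence.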

[5] = Intrinsic clearance in human liver microsomes; type: ADME, microsome; settings: read-out: CLH
[6] = target: Cytochrome P450 2C9 (Homo sapiens, UniProt P11712); assay: Inhibition of CYP2C9 (unknown origin); type: ADME; outline: as §1
Chain of Cytochrome P450 2C9 (P11712 whole entry): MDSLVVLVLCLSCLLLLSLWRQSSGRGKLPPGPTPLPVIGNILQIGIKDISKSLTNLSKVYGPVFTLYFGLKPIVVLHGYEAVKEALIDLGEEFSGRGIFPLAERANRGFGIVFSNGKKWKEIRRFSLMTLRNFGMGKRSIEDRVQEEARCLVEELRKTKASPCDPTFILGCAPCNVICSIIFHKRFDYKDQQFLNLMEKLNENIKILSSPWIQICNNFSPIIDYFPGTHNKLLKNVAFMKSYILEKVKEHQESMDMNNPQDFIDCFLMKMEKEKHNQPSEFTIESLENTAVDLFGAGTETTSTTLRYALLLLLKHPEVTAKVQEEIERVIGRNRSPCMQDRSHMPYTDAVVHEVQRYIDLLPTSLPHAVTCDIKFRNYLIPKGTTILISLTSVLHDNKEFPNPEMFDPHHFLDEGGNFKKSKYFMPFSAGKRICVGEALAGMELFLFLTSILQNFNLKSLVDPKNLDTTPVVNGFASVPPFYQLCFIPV

[7] = system: Rattus norvegicus; assay: Toxicity in Crl:CD(SD) rat assessed as single cell necrosis in crypt cells in ileum at 50 mg/kg/day, po daily via gavage for 14 days measured on day 15 post last dose; type: organism-based; settings: in vivo, 336 h
[8] = system: Rattus norvegicus; assay: Toxicity in Crl:CD(SD) rat assessed as decrease in eosinophils at 50 mg/kg/day, po daily via gavage for 14 days measured on day 15 post last dose relative to control; type: organism-based; parameters: scale not given: the % may be the effect or the level left; settings: in vivo, 336 h
[9] = Total Cmax in Crl:CD(SD) rat at 15 mg/kg/day, po daily via gavage for 14 days measured on day 14 post last dose up to 24 hrs; type: ADME, organism-based; parameters: dose 15 mg/kg/day, route oral; settings: in vivo
[10] = system: Rattus norvegicus; assay: Toxicity in Crl:CD(SD) rat at 5 to 15 mg/kg/day, po daily via gavage for 14 days measured on day 15 post last dose; type: organism-based; settings: in vivo, 336 h
[11] = system: Rattus norvegicus; assay: Toxicity in Crl:CD(SD) rat assessed as decrease in total nucleated cell count at 50 mg/kg/day, po daily via gavage for 14 days measured on day 15 post last dose relative to control; type: organism-based; parameters: scale not given: the % may be the effect or the level left; settings: in vivo, 336 h
[12] = Total plasma concentration in Crl:CD(SD) rat at 15 mg/kg/day, po daily via gavage for 14 days measured on day 14 post last dose up to 24 hrs; type: ADME, organism-based; settings: in vivo
[13] = target: 80S Ribosome; assay: Binding affinity to 80S ribosome in human HuH7 cells harboring pCMV-truncated human PCSK9 (1 to 152 residues)-proLuc assessed as inhibition of PCSK9 mRNA translation after overnight incubation by luciferase reporter gene assay; type: cell-based; settings: huh-7
Outline: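 Huh7 cells stably carry human PCSK9 prodomain (aa 1-152) fused to firefly luciferase (aa 2-550) in pcDNA3.1, kept under 900 µg/mL Geneticin. Plated 10,000/well in phenol red-free DMEM/10% FBS and left 4 h, then compound added (top final 20 µM, 0.5% DMSO). Incubated overnight at 37 °C, luminescence read with SteadyGlo.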

[14] = system: Rattus norvegicus; assay: Toxicity in Crl:CD(SD) rat assessed as decrease in WBC at 50 mg/kg/day, po daily via gavage for 14 days measured on day 15 post last dose relative to control; type: organism-based; parameters: scale not given: the % may be the effect or the level left; settings: in vivo, 336 h
[15] = system: Rattus norvegicus; assay: Toxicity in Crl:CD(SD) rat assessed as decrease in B cells at 50 mg/kg/day, po daily via gavage for 14 days measured on day 15 post last dose relative to control; type: organism-based; parameters: scale not given: the % may be the effect or the level left; settings: in vivo, 336 h
[16] = system: Rattus norvegicus; assay: Reduction in LDL cholesterol level in Crl:CD(SD) rat at 50 mg/kg/day, po daily via gavage for 14 days measured on day 15 post last dose relative to control; type: functional; parameters: scale not given: the % may be the effect or the level left
[17] = target: T1, Cytochrome P450 1A2 (Homo sapiens, UniProt P05177); assay: Inhibition of CYP1A2 (unknown origin); type: ADME; outline: as §1
T1 sequence (P05177 whole entry): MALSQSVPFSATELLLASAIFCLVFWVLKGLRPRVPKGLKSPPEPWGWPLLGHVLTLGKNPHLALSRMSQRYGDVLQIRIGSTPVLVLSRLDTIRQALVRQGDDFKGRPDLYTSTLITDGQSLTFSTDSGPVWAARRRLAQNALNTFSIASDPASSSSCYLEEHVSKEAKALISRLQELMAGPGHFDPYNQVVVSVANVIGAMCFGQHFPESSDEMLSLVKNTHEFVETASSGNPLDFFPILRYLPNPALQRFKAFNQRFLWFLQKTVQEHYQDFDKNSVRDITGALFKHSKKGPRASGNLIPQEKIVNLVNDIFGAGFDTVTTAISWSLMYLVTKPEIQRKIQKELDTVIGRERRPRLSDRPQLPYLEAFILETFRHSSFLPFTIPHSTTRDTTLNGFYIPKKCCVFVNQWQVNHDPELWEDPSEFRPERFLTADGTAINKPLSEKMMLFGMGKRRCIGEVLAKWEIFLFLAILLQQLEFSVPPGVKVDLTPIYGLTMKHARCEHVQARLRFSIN

[18] = target: 80S Ribosome; assay: Binding affinity of [3H]PF-06446846 to human 80S ribosome
[19] = target: Cytochrome P450 3A4 (Homo sapiens, UniProt P08684); assay: Inhibition of CYP3A4 (unknown origin); type: ADME; outline: as §1
Chain of Cytochrome P450 3A4 (P08684 whole entry): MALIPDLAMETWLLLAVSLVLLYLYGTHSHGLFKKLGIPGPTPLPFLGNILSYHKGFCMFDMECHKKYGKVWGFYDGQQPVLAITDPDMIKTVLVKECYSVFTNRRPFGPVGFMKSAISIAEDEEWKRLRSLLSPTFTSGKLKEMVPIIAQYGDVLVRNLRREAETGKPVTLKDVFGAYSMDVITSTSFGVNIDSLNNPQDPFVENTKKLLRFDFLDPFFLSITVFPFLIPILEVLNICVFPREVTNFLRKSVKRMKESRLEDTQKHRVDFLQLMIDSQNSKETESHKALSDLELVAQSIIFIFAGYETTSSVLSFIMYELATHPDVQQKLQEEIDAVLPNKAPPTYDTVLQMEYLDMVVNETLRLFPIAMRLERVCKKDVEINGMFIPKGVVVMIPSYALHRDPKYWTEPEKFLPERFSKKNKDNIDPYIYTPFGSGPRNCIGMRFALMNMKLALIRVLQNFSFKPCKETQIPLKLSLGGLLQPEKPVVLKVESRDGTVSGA

[20] = system: Rattus norvegicus; assay: Toxicity in Crl:CD(SD) rat assessed as discolored/mottled liver at 50 mg/kg/day, po daily via gavage for 14 days measured on day 15 post last dose; type: organism-based; settings: in vivo, 336 h
Outline: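 Male rats, 5 per group, given vehicle or compound at 50 mg/kg/day by oral gavage for 14 days. Mortality, clinical signs and hematology monitored throughout. Necropsy on day 15 with microscopy of bone marrow, ileum, duodenum, jejunum and liver. Toxicokinetics at 1, 3, 6 and 24 h post-dose on day 14.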

[21] = system: Rattus norvegicus; assay: Toxicity in Crl:CD(SD) rat assessed as decrease in basophils at 50 mg/kg/day, po daily via gavage for 14 days measured on day 15 post last dose relative to control; type: organism-based; parameters: scale not given: the % may be the effect or the level left; settings: in vivo, 336 h
[22] = system: Rattus norvegicus; assay: Toxicity in Crl:CD(SD) rat assessed as decrease in proliferating erythroid cells at 50 mg/kg/day, po daily via gavage for 14 days measured on day 15 post last dose relative to control; type: organism-based; parameters: scale not given: the % may be the effect or the level left; settings: in vivo, 336 h
[23] = system: Rattus norvegicus; assay: Toxicity in Crl:CD(SD) rat assessed as decrease in monocytes at 50 mg/kg/day, po daily via gavage for 14 days measured on day 15 post last dose relative to control; type: organism-based; parameters: scale not given: the % may be the effect or the level left; settings: in vivo, 336 h
[24] = Permeability from apical to basolateral side in MDCK cells harboring MDR1; type: ADME, cell-based, Canis lupus familiaris; settings: dog, read-out: permeability
Outline: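 Bidirectional permeability across MDR1-transfected MDCK monolayers, apical-to-basolateral and basolateral-to-apical; Papp reported in 10^-6 cm/s.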

[25] = system: Rattus norvegicus; assay: Toxicity in Crl:CD(SD) rat assessed as decrease in absolute maturing erythroid cells at 50 mg/kg/day, po daily via gavage for 14 days measured on day 15 post last dose relative to control; type: organism-based; parameters: scale not given: the % may be the effect or the level left; settings: in vivo, 336 h
[26] = Fraction unbound in rat plasma; type: ADME, cell-free
Outline: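 Unbound fraction measured in rat plasma.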

[27] = Cytotoxicity against human CD34-positive hematopoietic progenitor cells assessed as reduction in cell viability after 72 hrs by CellTiter-Glo assay; type: cell-based
[28] = system: Rattus norvegicus; assay: Toxicity in Crl:CD(SD) rat assessed as decrease in cytotoxic T cells at 50 mg/kg/day, po daily via gavage for 14 days measured on day 15 post last dose relative to control; type: organism-based; parameters: scale not given: the % may be the effect or the level left; settings: in vivo, 336 h

Work on `O=C(c1ccc(-n2nnc3cccnc32)cc1)N(c1ncccc1Cl)[C@@H]1CCCNC1` yielded an Activity [1] of 54%, an Activity [2] of 54% and an IC50 [3] greater than 30 µM. The IC50 [4] was greater than 20 µM, the microsomal CLint [5] was 9.7 µL/min/mg and the IC50 [6] was greater than 30 µM. For the same compound, the Activity [7] was “Toxic”, the Activity [8] was 54% and the Cmax [9] was 1640 ng/mL. The Activity [10] was “Non-Toxic”, the Activity [11] was 30% and the concentration [12] was 2420 nM. It also gave an IC50 [13] of 0.38 µM, an Activity [14] of 52% and an Activity [15] of 58%. The Activity [16] was 58%, the IC50 [17] was greater than 30 µM and the Ki [18] was 7 µM. The IC50 [19] was greater than 30 µM, the Activity [20] was “Toxic” and the Activity [21] was 100%. The Activity [22] was 32.9%, the Activity [23] was 63% and the Papp A→B [24] was 1.5 ×10⁻⁶ cm/s. It also gave an Activity [25] of 48%, a fraction unbound [26] of 0.2 and an IC50 [27] of 2.7 µM. The Activity [28] was 54.5%.
